Values after ≈ are worked out from the molar mass of the structure shown. Active and inactive are the calls of the source. No cut-off for these calls is given here.
How the values were obtained:
[1] = tested on: DU-145; assay: Cytotoxicity against human DU145 cells after 48 hrs by sulforhodamine B assay; assay type: functional; settings: DU-145, 48 h
Method in brief: (§1)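 Cells were grown in RPMI-1640 with 5% fetal bovine serum in 96-well plates for 24 h, then exposed to serial dilutions in DMSO vehicle for 48 h. Plates were fixed with trichloroacetic acid, stained with sulforhodamine B and read for optical density. GI50 is the concentration giving a 50% reduction in net protein increase.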

[2] = tested on: KM-20L2; assay: Cytotoxicity against human KM20L2 cells after 48 hrs by sulforhodamine B assay; assay type: functional; settings: KM-20L2, 48 h; method in brief: as §1
[3] = tested on: NCI-H460; assay: Cytotoxicity against human NCI-H460 cells after 48 hrs by sulforhodamine B assay; assay type: functional; settings: NCI-H460, 48 h; method in brief: as §1
[4] = tested on: MCF7; assay: Cytotoxicity against human MCF7 cells after 48 hrs by sulforhodamine B assay; assay type: functional; settings: MCF7, 48 h; method in brief: as §1
[5] = tested on: SF-268; assay: Cytotoxicity against human SF268 cells after 48 hrs by sulforhodamine B assay; assay type: functional; settings: SF-268, 48 h; method in brief: as §1
[6] = tested on: BXPC-3; assay: Cytotoxicity against human BxPC3 cells after 48 hrs by sulforhodamine B assay; assay type: functional; settings: BXPC-3, 48 h; method in brief: as §1
[7] = tested on: Streptococcus pyogenes; assay: Antibacterial activity against Streptococcus pyogenes clinical isolate by broth microdilution assay in presence of 25% heat inactivated human serum; assay type: functional
[8] = tested on: Streptococcus pneumoniae; assay: Antibacterial activity against Streptococcus pneumoniae by broth microdilution assay in presence of 25% heat inactivated human serum; assay type: functional
[9] = tested on: P388; assay: Cytotoxicity against mouse P388 cells after 48 hrs by coulter counter method; assay type: functional; settings: P388, 48 h, read-out: ED50 (the source's name)
Method in brief: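 Murine lymphocytic leukemia P388 cells were preincubated for 24 h in Fisher medium with 10% horse serum, then incubated 48 h with serial dilutions in DMSO vehicle. Cells were counted on a Coulter particle counter, and ED50 was taken as the concentration giving 50% growth inhibition.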

[10] = tested on: Neisseria gonorrhoeae; assay: Antibacterial activity against Neisseria gonorrhoeae ATCC 49226 at 64 ug/mL by broth microdilution assay; assay type: functional, organism-based
[11] = tested on: Enterobacter cloacae; assay: Antibacterial activity against Enterobacter cloacae ATCC 13047 at 64 ug/mL by broth microdilution assay; assay type: functional, organism-based
[12] = tested on: Stenotrophomonas maltophilia; assay: Antibacterial activity against Stenotrophomonas maltophilia ATCC 13637 at 64 ug/mL by broth microdilution assay; assay type: functional, organism-based
[13] = tested on: Escherichia coli; assay: Antibacterial activity against Escherichia coli ATCC 25922 at 64 ug/mL by broth microdilution assay; assay type: functional, organism-based
[14] = tested on: Enterococcus faecalis; assay: Antibacterial activity against Enterococcus faecalis ATCC 29212 at 64 ug/mL by broth microdilution assay; assay type: functional, organism-based
[15] = tested on: Micrococcus luteus; assay: Antibacterial activity against Micrococcus luteus Presque Isle 456 at 64 ug/mL by broth microdilution assay; assay type: functional, organism-based
[16] = tested on: Staphylococcus aureus; assay: Antibacterial activity against Staphylococcus aureus ATCC 29213 at 64 ug/mL by broth microdilution assay; assay type: functional, organism-based
[17] = tested on: Cryptococcus neoformans; assay: Antifungal activity against Cryptococcus neoformans ATCC 90112 at 64 ug/mL by broth microdilution assay; assay type: functional, organism-based
[18] = tested on: Candida albicans; assay: Antifungal activity against Candida albicans ATCC 90028 at 64 ug/mL by broth microdilution assay; assay type: functional, organism-based
[19] = tested on: Streptococcus pyogenes; assay: Antibacterial activity against Streptococcus pyogenes clinical isolate by broth microdilution assay; assay type: functional
[20] = tested on: Streptococcus pneumoniae; assay: Antibacterial activity against multidrug-resistant Streptococcus pneumoniae ATCC 700673 by broth microdilution assay; assay type: functional
[21] = tested on: Streptococcus pneumoniae; assay: Antibacterial activity against Streptococcus pneumoniae ATCC 6303 by broth microdilution assay; assay type: functional
[22] = tested on: Streptococcus pneumoniae; assay: Antibacterial activity against penicillin-resistant Streptococcus pneumoniae clinical isolate by broth microdilution assay; assay type: functional

| Structure (SMILES) | GI50 [1] | GI50 [2] | GI50 [3] | GI50 [4] | GI50 [5] | GI50 [6] | MIC [7] | MIC [8] | EC50 [9] | Activity [10] | Activity [11] | Activity [12] | Activity [13] | Activity [14] | Activity [15] | Activity [16] | Activity [17] | Activity [18] | MBC [19] | MIC [19] | other results |
| --- | --- | --- | --- | --- | --- | --- | --- | --- | --- | --- | --- | --- | --- | --- | --- | --- | --- | --- | --- | --- | --- |
| CC[C@H](C)[C@H]1OC(=O)[C@H](C(C)C)NC(=O)[C@H](C)OC(=O)[C@@H](C(C)C)NC(=O)[C@@H]([C@@H](C)CC)OC(=O)[C@H](C(C)C)NC(=O)[C@H](C)OC(=O)[C@@H](C(C)C)NC(=O)[C@@H](CC(C)C)OC(=O)[C@H](C(C)C)NC(=O)[C@H](C)OC(=O)[C@@H](C(C)C)NC1=O | 0.00086 µg/mL (≈ 0.746 nM) | 0.00026 µg/mL (≈ 0.225 nM) | 0.00045 µg/mL (≈ 0.39 nM) | 0.00031 µg/mL (≈ 0.269 nM) | 0.0018 µg/mL (≈ 1.56 nM) | 0.00034 µg/mL (≈ 0.295 nM) | > 64 µg/mL | > 64 µg/mL | 0.013 µg/mL (≈ 11.3 nM) | inactive | inactive | inactive | inactive | inactive | inactive | inactive | inactive | inactive | > 16 µg/mL | 2 µg/mL (≈ 1730 nM) | MBC [20]: < 0.5 µg/mL; MIC [20]: < 0.5 µg/mL; MBC [21]: 2 µg/mL (≈ 1730 nM); MIC [21]: 1 µg/mL (≈ 867 nM); MBC [22]: 1 µg/mL (≈ 867 nM); MIC [22]: 1 µg/mL (≈ 867 nM) |
| CC[C@H](C)[C@H]1OC(=O)[C@H](C(C)C)NC(=O)[C@H](C)OC(=O)[C@@H](C(C)C)NC(=O)[C@@H]([C@@H](C)CC)OC(=O)[C@H](C(C)C)NC(=O)[C@H](C)OC(=O)[C@@H](C(C)C)NC(=O)[C@@H]([C@@H](C)CC)OC(=O)[C@H](C(C)C)NC(=O)[C@H](C)OC(=O)[C@@H](C(C)C)NC1=O [BACILLISTATIN 1] | 0.0015 µg/mL (≈ 1.3 nM) | 0.00087 µg/mL (≈ 0.754 nM) | 0.0023 µg/mL (≈ 1.99 nM) | 0.00061 µg/mL (≈ 0.529 nM) | 0.00045 µg/mL (≈ 0.39 nM) | 0.00095 µg/mL (≈ 0.824 nM) | > 64 µg/mL | > 64 µg/mL | 0.023 µg/mL (≈ 19.9 nM) | inactive | inactive | inactive | inactive | inactive | inactive | inactive | inactive | inactive | > 32 µg/mL | 2 µg/mL (≈ 1730 nM) | MBC [20]: 1 µg/mL (≈ 867 nM); MIC [20]: < 0.5 µg/mL; MBC [21]: 4 µg/mL (≈ 3470 nM); MIC [21]: 2 µg/mL (≈ 1730 nM); MBC [22]: 2 µg/mL (≈ 1730 nM); MIC [22]: 1 µg/mL (≈ 867 nM) |
| CC(C)[C@@H]1NC(=O)[C@H](C)OC(=O)[C@@H](C(C)C)NC(=O)[C@@H](C(C)C)OC(=O)[C@H](C(C)C)NC(=O)[C@H](C)OC(=O)[C@@H](C(C)C)NC(=O)[C@@H](C(C)C)OC(=O)[C@H](C(C)C)NC(=O)[C@H](C)OC(=O)[C@@H](C(C)C)NC(=O)[C@@H](C(C)C)OC1=O [VALINOMYCIN] | 0.0035 µg/mL (≈ 3.15 nM) | 0.0008 µg/mL (≈ 0.72 nM) | 0.0025 µg/mL (≈ 2.25 nM) | 0.001 µg/mL (≈ 0.9 nM) | 0.0027 µg/mL (≈ 2.43 nM) | 0.0019 µg/mL (≈ 1.71 nM) | – | – | 0.12 µg/mL (≈ 108 nM) | – | – | – | – | – | – | – | – | – | – | – | – |

— ChEMBL document CHEMBL1151986, “Antineoplastic agents. 570. Isolation and structure elucidation of bacillistatins 1 and 2 from a marine Bacillus silvestris” (2009)
